# Compound activity as filed in PubChem.
# Hits are enriched below; roughly 1.9% of the tested compounds scored in any of these assays.
# Scp-1 inhibitor – blocks human Scp-1 phosphatase activity. Q9GZU7. Recombinant Scp1, phosphopeptide, malachite green phosphate absorbance. inhibition, % at 20 µM. hit rate 0.88% among 340,000. AID 493091;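 active means inhibition above about 50% at 20 µM, limit read from the data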;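 further: plate controls were DMSO wells with enzyme for no effect and wells lacking enzyme for full effect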
#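 Times: enzyme reaction 45 min at room temperature, colour 5 min, stabilisation 30 min. Material: SCP-1 catalytic fragment, aa 76-261. Medium: Acidic Tris acetate buffer with magnesium and detergent. Signal: colorimetric free-phosphate detection, absorbance 630 nm. Read-out basis: % inhibition of SCP-1 phosphate liberation. Reagent: Phosphorylated 17-residue peptide substrate.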
# PP1 counter – blocks human PP1-alpha phosphatase, a PP5 counter-screen | P62136 | purified PP1alpha, OMFP fluorescence | inhibition, % at 6.7 µM | hit rate 0.9% among 320,000 | AID 2235;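 active means inhibition above the mean inhibition of all tested compounds plus 3 SD, computed separately for each screening campaign, cut at about 15% in these data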
# STEP inh – inhibitors of human striatal-enriched phosphatase STEP; recombinant STEP, OMFP fluorogenic substrate, fluorescence; inhibition, % at 20 µM; hit rate 0.25% among 360,000; AID 588621;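 active means inhibition at 20 µM, scaled per plate between control wells, above about 37%, limit read from the data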;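 further: 0% = DMSO with enzyme and substrate and 100% = substrate only without enzyme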
# Target sequence (P54829 whole entry, looked up): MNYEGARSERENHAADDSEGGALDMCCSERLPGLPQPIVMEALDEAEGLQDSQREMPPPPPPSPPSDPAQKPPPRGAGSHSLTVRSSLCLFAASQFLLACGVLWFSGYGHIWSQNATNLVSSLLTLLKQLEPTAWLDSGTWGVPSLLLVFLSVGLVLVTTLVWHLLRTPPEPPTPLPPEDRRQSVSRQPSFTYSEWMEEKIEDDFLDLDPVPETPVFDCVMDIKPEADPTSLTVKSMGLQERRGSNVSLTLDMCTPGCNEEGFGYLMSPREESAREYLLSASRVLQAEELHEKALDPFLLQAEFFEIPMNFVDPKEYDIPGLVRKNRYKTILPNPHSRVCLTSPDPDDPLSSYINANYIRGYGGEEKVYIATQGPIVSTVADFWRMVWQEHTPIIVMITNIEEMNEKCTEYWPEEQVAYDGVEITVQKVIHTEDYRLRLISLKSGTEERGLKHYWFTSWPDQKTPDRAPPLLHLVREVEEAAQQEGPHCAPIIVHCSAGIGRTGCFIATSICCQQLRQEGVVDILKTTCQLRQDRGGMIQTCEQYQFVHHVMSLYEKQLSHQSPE
#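 Material: STEP (striatal-enriched tyrosine phosphatase) enzyme, cell-free | Medium: 50 mM Bis-Tris pH 6.0 with 2.5 mM DTT and 0.005% Tween 20 | Read-out: Percent inhibition scaled to no-enzyme and uninhibited-enzyme controls, plate-pattern corrected | Signal: Fluorescence read at 480 nm ex / 540 nm em | Times: 20 min reaction, room temperature, in the dark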
# LMPTP block – LMPTP (human) inhibition; recombinant LMPTP-A, OMFP fluorogenic substrate, fluorescence intensity; inhibition, % at 20 µM; hit rate 0.22% among 360,000;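 active means compounds that cut the enzyme signal by at least half of the control window in the single-dose screen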;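 further: plate controls were DMSO wells with enzyme plus substrate for no effect and substrate without enzyme for full effect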
#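 Assay system: LMPTP-A enzyme. Input: 0.625 nM LMPTP-A final. Probe or stimulus: 400 µM OMFP. Compound dosing: single 20 µM dose. Schedule: 50 min dark incubation at room temperature. Detection: fluorescence intensity of OMFP turnover product. Read-out: percent inhibition versus substrate-only and uninhibited controls. Benchmarks: no-enzyme low control, uninhibited high control.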
# PP5 primary – PP5 (human) phosphatase inhibition; hit rate 0.18% among 320,000; purified PP5c, OMFP substrate fluorescence; inhibition, % at 6.7 µM; P53041; AID 1987;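 active means inhibition above the campaign's mean inhibition across all tested compounds plus 3 SD, cut at about 9.5% in these data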;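 further: 0% = DMSO only and 100% = 100 µM cantharidin control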
# PP1 inh confirm – human PP1 phosphatase inhibition, confirmation | shares compounds with PP1 counter | purified PP1alpha, OMFP substrate fluorescence | inhibition, % at 6.7 µM | hit rate 52% among 1,900 | AID 2358;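 active means mean PP1 inhibition above a set limit taken from the earlier primary screen, cut at about 15% in these data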
# PP5 counter – PP5 phosphatase inhibition, counter-screen for PP1 inhibitors. shares compounds with PP1 counter. purified PP5c, OMFP fluorescence. inhibition, % at 6.7 µM. hit rate 4% among 1,900;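 active means mean PP5 inhibition over triplicate wells above about 9.5% taken from the earlier PP1 screen, limit read from the data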
# * = called active by the depositor; · = not tested or not shown.
SMILES,Scp-1 inhibitor,PP1 counter,STEP inh,LMPTP block,PP5 primary,PP1 inh confirm,PP5 counter
c1ccc(CNc2nc(-c3ccccn3)nc3ccccc23)cc1,-2,39*,0,12,0,40*,1
Cc1ccc(S(=O)(=O)NCCc2nnc3ccc(NCCCOC(C)C)nn23)cc1,-1,0,4,-1,-1,·,·
c1coc(-c2nn3c(-c4ccco4)nnc3s2)c1,42,7,-8,0,3,·,·
O=C(Nc1ccccc1Cl)c1cnccn1,-4,0,4,-1,2,·,·
COc1ccc(OCCCC(=O)Nc2nc(-c3ccccn3)cs2)cc1,-2,43*,4,2,6,50*,3
O=C(O)c1cccc(-n2cccc2/C=C\[N+](=O)[O-])c1,43,1,8,1,-1,·,·
COc1ccc(NC(=O)CSc2nc3nc(C)cc(C)c3c(=O)[nH]2)cc1,0,77*,0,-3,9,-2,-2
CC(=O)[C@H]1CC[C@H]2[C@@H]3CCC4=CC(=O)CC[C@]4(C)[C@H]3[C@H](O)C[C@]12C,-4,-4,-1,-2,5,·,·
CCCCCCCCCCCC1=C(O)C(=O)C=C(O)C1=O,34,46*,12,71*,2,35*,-7
COc1ccccc1/C=C1\SC(=S)N(CCC(=O)Nc2ccc(C(=O)O)c(O)c2)C1=O,-11,27*,6,12,3,14,1
N=C1C(c2nc3ccccc3s2)=C(O)CN1NC(=O)c1ccccc1[N+](=O)[O-],16,21*,2,7,3,25*,4
CCOc1ccc(CNC(=O)C2CCN(S(=O)(=O)CC)CC2)cc1OC,-9,-4,1,0,1,·,·
Cc1ccc(NC(=O)CSc2ncc(-c3ccccc3)n2C(=O)c2ccccc2)cc1,-2,0,2,3,2,·,·
CN(CCOc1ccccc1)CCOc1ccccc1,-5,-5,0,-1,-1,·,·
Cn1cccc1-c1cc(C(=O)N/N=C/c2ccccc2Cl)[nH]n1,2,0,3,4,4,·,·
CCOc1ccc(NC(=NCc2ccc3c(c2)OCO3)SC2CC(=O)N(c3ccc(C(=O)O)cc3)C2=O)cc1 (stereo not drawn),20,19*,1,4,5,8,6
CC(=O)NC(CC(=O)OCC(=O)Nc1ccc2c(c1)OCO2)c1ccccc1 (stereo not drawn),-12,-3,0,-1,-1,·,·
Cc1ccc(S(=O)(=O)N2CCOCC2)cc1C(=O)OCC(=O)c1ccc[nH]1,2,-1,4,1,1,·,·
C=CCOC(=O)C1=C[C@@H](c2csc3ccccc23)C[C@@H](OCc2ccc(CO)cc2)O1,-14,10,1,4,5,·,·
CCOC(=O)C1=C(CSc2nc3ccccc3s2)NC(=O)NC1c1cc(C)ccc1C (stereo not drawn),-12,23*,0,2,4,8,-1
CCC1=NNc2cccc3c(OC)ccc1c23,·,33*,·,·,5,9,5
CCc1nnc(NC(=O)c2ccc(S(=O)(=O)N(CCOC)CCOC)cc2)o1,-3,4,0,-2,1,·,·
CCOc1ccc(NC(=O)Nc2nnc(CC(=O)NCc3ccccc3)s2)cc1,2,9,-2,-1,-1,·,·
Cc1ccsc1S(=O)(=O)N1CCC(CO)(CC2CCCCO2)CC1 (stereo not drawn),-4,1,0,0,1,·,·
O=C(N/N=C/c1ccc(Sc2nc3ccccc3[nH]2)o1)c1ccncc1,-1,0,5,0,0,·,·
SMILES,Scp-1 inhibitor,PP1 counter,STEP inh,LMPTP block,PP5 primary,PP1 inh confirm,PP5 counter
COc1ccc(-c2cc(-c3ccccc3)c(C#N)c(S(C)=O)n2)cc1 (stereo not drawn),-6,-1,-1,0,2,·,·
Cc1ccc(C)c(C(C)NC(=O)C2C3CCC(O3)C2C(=O)O)c1 (stereo not drawn),·,80*,·,·,82*,33*,43*
Clc1ccccc1C(c1ccccc1)(c1ccccc1)n1ccnc1,-1,18*,0,3,1,6,-3
COc1cc(Cl)c(C)cc1NC(=O)CN1CCN(C(=O)c2cccs2)CC1,·,·,1,0,·,·,·
O=C(N/N=C/c1ccc(O)cc1O)c1ccc(NC(=O)C2CCCCC2)cc1,-8,50*,1,1,2,36*,-3
CN(Cc1ccccn1)C(=O)C1CCC(=O)N(Cc2cccc(F)c2)C1 (stereo not drawn),-11,24*,0,-2,0,-2,-3
Cc1cccc(N2CCN(C(=O)c3ccc4c(c3)NC(=O)C(CSCc3cccc(F)c3)N4)CC2)c1C (stereo not drawn),·,23*,·,·,2,29*,-2
O=c1[nH]c(/C=C/c2ccccc2Cl)nc2ccccc12,2,18*,34,14,0,25*,-6
CC(C)(C)C1CCC2(CC1)Nc1cccc3cccc(c13)N2,8,31*,1,3,-1,25*,4
CCN(Cc1ccccc1)S(=O)(=O)c1ccc(C(=O)Nc2nnc(-c3ccccc3OC)o2)cc1,-10,30*,1,0,-2,30*,1
CN(C)c1cc(-c2ccc(Cl)cc2)oc(=O)c1Cl,-10,-1,3,-1,-1,·,·
CN1CCN(C(c2ccccn2)c2cc(Cl)c3cccnc3c2O)CC1 (stereo not drawn),-6,72*,6,-2,9,59*,6
CN(C)/C=C1\C(=O)N(c2ccc([N+](=O)[O-])cc2)N=C1c1ccccc1,1,22*,2,-1,3,8,1
CCOC(=O)/C=c1\sc2n(c1=O)CCN=2,2,-6,4,0,0,·,·
Fc1ccc(Nc2nc(NCc3ccco3)c3ccccc3n2)cc1,-1,20*,11,4,3,-1,0
CCCCCCCCC(=O)N/N=C/c1ccccn1,0,-1,-3,1,3,·,·
O=C(c1ccc(-c2ccc([N+](=O)[O-])cc2)o1)N1CCCCC1,-6,-3,-2,1,2,·,·
Cc1ccn2c(Nc3ccc4c(c3)OCO4)c(-c3ccccn3)nc2c1,-5,28*,4,6,4,47*,-2
